Laboratory results reported in ChEMBL document CHEMBL4480441, “Discovery and development of novel rhodanine derivatives targeting enoyl-acyl carrier protein reductase” (Bioorg Med Chem, 2019).
pIC50: −log10 of the molar value. In brackets after ≈: the same amount, converted by molar mass.

Tests used:
[1] = system: Mycobacterium tuberculosis; experiment: Antitubercular activity against Mycobacterium tuberculosis measured after 48 hrs by luminescence based serial dilution method; format: functional
[2] = target: T1, Enoyl-[acyl-carrier-protein] reductase [NADH] (Mycobacterium tuberculosis, UniProt P9WGR1); experiment: Inhibition of recombinant Mycobacterium tuberculosis InhA expressed in Escherichia coli […] pLysS using trans-2-decenoyl-N-acetylcysteamine as substrate by spectrophotometric method
T1 sequence (P9WGR1 whole entry): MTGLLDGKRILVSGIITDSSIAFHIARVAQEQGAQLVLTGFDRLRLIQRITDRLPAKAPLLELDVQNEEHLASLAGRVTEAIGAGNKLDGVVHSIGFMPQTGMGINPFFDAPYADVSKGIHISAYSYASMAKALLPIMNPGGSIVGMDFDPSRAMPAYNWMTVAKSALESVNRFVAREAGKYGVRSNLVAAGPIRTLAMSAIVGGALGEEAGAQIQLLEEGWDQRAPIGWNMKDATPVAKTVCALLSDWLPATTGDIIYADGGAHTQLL

[3] = Cytotoxicity against HEK293 cells after 48 hrs by MTT assay; format: cell-based; details: human, read-out: MIC
Staphylococcus aureus [4] = experiment: Antimicrobial activity against […] Staphylococcus aureus ATCC 29213 measured after 48 hrs; format: functional; details: ATCC 29213, 48 h
How it was run: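 Brucella broth with 10% heat-inactivated horse serum. Inoculum of 1×10^5 bacteria per well, exposed to a range of compound concentrations at 37 °C for 48 h. Absorbance read at 590 nm. Drug-free wells served as growth control and medium-only wells as blank. MIC is the concentration giving 80% growth inhibition.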

Pseudomonas aeruginosa = experiment: Antimicrobial activity against Pseudomonas aeruginosa […] measured after 48 hrs by p-iodonitrotetrazolium violet dye based serial dilution test; format: functional
Staphylococcus aureus [5] = experiment: Antimicrobial activity against methicillin-sensitive Staphylococcus aureus ATCC 25923 measured after 48 hrs; format: functional; details: ATCC 25923, 48 h
How it was run: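 Brucella broth with 10% heat-inactivated horse serum. Inoculum of 1×10^5 bacteria per well, exposed to a range of compound concentrations for 48 h at 37 °C. Read as absorbance at 590 nm, with compound-free wells as control and medium-only wells as blank. Percent growth inhibition was calculated, and the concentration giving 80% inhibition was taken as the MIC.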

DNA gyrase = DNA gyrase (Escherichia coli, UniProt P0AES4+P0AES6); experiment: Inhibition of Escherichia coli DNA gyrase assessed as reduction in enzyme-mediated supercoiling of relaxed pBR322 DNA measured after 60 mins by electrophoresis method; format: protein-complex assay
[6] = target: T2, 3-oxoacyl-[acyl-carrier-protein] synthase 3 (Escherichia coli, UniProt C3TDZ2); experiment: Inhibition of Escherichia coli KAS3 expressed in Escherichia coli BL21(DE3)
T2 sequence (C3TDZ2 whole entry): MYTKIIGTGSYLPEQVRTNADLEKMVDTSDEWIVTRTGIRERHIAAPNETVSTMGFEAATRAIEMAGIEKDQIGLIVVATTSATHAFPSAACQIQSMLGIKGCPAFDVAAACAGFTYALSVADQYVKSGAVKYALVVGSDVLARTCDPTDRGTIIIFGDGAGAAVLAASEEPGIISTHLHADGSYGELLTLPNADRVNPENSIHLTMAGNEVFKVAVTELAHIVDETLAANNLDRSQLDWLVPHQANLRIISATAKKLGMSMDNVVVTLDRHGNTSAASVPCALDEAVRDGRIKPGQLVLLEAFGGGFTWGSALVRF

Row | SMILES | MIC [1] | pIC50 [2] | MCC at 48 h [3] | MIC (Staphylococcus aureus [4]) | MIC (Pseudomonas aeruginosa) | MIC (Staphylococcus aureus [5]) | pIC50 (DNA gyrase) | pIC50 [6]
1 | COc1ccc(C(=O)CN2C(=O)/C(=C\c3ccccc3OC)SC2=S)cc1 | 9.27 µM (≈ 3.7 µg/mL) | 4.77 |  |  |  |  |  | 
2 | COc1ccccc1/C=C1/SC(=S)N(CC(=O)c2ccccc2)C1=O | 30.4 µM (≈ 11.2 µg/mL) | 4.55 |  |  |  |  |  | 
3 | CC(=O)Nc1ccc(/C=C2/SC(=S)N(CC(=O)c3ccccc3)C2=O)cc1 | 3.18 µM (≈ 1.26 µg/mL) | 4.94 |  |  |  |  |  | 
4 | O=C(CN1C(=O)/C(=C\c2ccc(F)cc2)SC1=S)c1ccccc1 | 57.4 µM (≈ 20.5 µg/mL) | 4.26 |  |  |  |  |  | 
5 | O=C(CN1C(=O)/C(=C\c2ccc(Cl)cc2)SC1=S)c1ccccc1 | 48.2 µM (≈ 18 µg/mL) | 4.30 |  |  |  |  |  | 
6 | O=C(CN1C(=O)/C(=C\c2ccccc2)SC1=S)c1ccccc1 | 32.3 µM (≈ 11 µg/mL) | 4.40 |  |  |  |  |  | 
7 | O=C(CN1C(=O)/C(=C\c2ccc([N+](=O)[O-])cc2)SC1=S)c1ccccc1 | 36.5 µM (≈ 14 µg/mL) | 4.36 |  |  |  |  |  | 
8 | COc1ccc(/C=C2/SC(=S)N(CC(=O)c3ccccc3)C2=O)cc1 | 2.95 µM (≈ 1.09 µg/mL) | 5.08 | 167 µM | 4.15 µM (≈ 1.53 µg/mL) | 4.83 µM (≈ 1.78 µg/mL) | 4.28 µM (≈ 1.58 µg/mL) |  | 
9 | O=C(CN1C(=O)/C(=C\c2ccc(Br)cc2)SC1=S)c1ccccc1 | 21.1 µM (≈ 8.83 µg/mL) | 4.62 |  |  |  |  |  | 
10 | COc1cc(/C=C2/SC(=S)N(CC(=O)c3ccccc3)C2=O)cc(OC)c1OC | 0.38 µM (≈ 0.163 µg/mL) | 5.51 | > 200 µM | 7.2 µM (≈ 3.09 µg/mL) | 5.41 µM (≈ 2.32 µg/mL) | 4.61 µM (≈ 1.98 µg/mL) | < 3.00 | 3.11
11 | COc1ccc(C(=O)CN2C(=O)/C(=C\c3ccccc3Cl)SC2=S)cc1 | 7.83 µM (≈ 3.16 µg/mL) | 4.82 |  |  |  |  |  | 
12 | COc1ccc(C(=O)CN2C(=O)/C(=C\c3ccc(Br)cc3)SC2=S)cc1 | 4.04 µM (≈ 1.81 µg/mL) | 4.92 |  |  |  |  |  | 
13 | O=C(CN1C(=O)/C(=C\c2ccc(O)cc2)SC1=S)c1ccccc1 | 33.1 µM (≈ 11.8 µg/mL) | 4.45 |  |  |  |  |  | 
14 | O=C(CN1C(=O)/C(=C\c2ccccc2Cl)SC1=S)c1ccccc1 | 25.5 µM (≈ 9.53 µg/mL) | 4.59 |  |  |  |  |  | 
15 | O=C(CN1C(=O)/C(=C\c2cccc(Cl)c2)SC1=S)c1ccccc1 | 40.9 µM (≈ 15.3 µg/mL) | 4.33 |  |  |  |  |  | 
16 | CN(C)c1ccc(/C=C2/SC(=S)N(CC(=O)c3ccccc3)C2=O)cc1 | 12.6 µM (≈ 4.82 µg/mL) | 4.76 |  |  |  |  |  | 
17 | COc1ccc(C(=O)CN2C(=O)/C(=C\c3ccc(F)cc3)SC2=S)cc1 | 17.8 µM (≈ 6.9 µg/mL) | 4.70 |  |  |  |  |  | 
18 | COc1cccc(/C=C2/SC(=S)N(CC(=O)c3ccccc3)C2=O)c1 | 20.5 µM (≈ 7.57 µg/mL) | 4.65 |  |  |  |  |  | 
19 | Cc1ccc(/C=C2/SC(=S)N(CC(=O)c3ccccc3)C2=O)cc1 | 15.1 µM (≈ 5.34 µg/mL) | 4.76 |  |  |  |  |  | 
20 | COc1ccc(C(=O)CN2C(=O)/C(=C\c3cccc(Cl)c3)SC2=S)cc1 | 2.02 µM (≈ 0.816 µg/mL) | 5.11 | > 200 µM | 3.88 µM (≈ 1.57 µg/mL) | 5.05 µM (≈ 2.04 µg/mL) | 2.16 µM (≈ 0.872 µg/mL) |  | 
21 | COc1ccc(C(=O)CN2C(=O)/C(=C\c3cc(OC)c(OC)c(OC)c3)SC2=S)cc1 | 0.29 µM (≈ 0.133 µg/mL) | 5.59 | > 200 µM | 1.54 µM (≈ 0.708 µg/mL) | 0.95 µM (≈ 0.437 µg/mL) | 1.24 µM (≈ 0.57 µg/mL) | < 3.00 | 3.05
22 | COc1ccc(C(=O)CN2C(=O)/C(=C\c3ccc(C)cc3)SC2=S)cc1 | 0.49 µM (≈ 0.188 µg/mL) | 5.30 | 195 µM | 10.2 µM (≈ 3.91 µg/mL) | 8.12 µM (≈ 3.11 µg/mL) | 6.15 µM (≈ 2.36 µg/mL) |  | 
23 | COc1ccc(C(=O)CN2C(=O)/C(=C\c3ccc(Cl)cc3)SC2=S)cc1 | 8.62 µM (≈ 3.48 µg/mL) | 4.78 |  |  |  |  |  | 
24 | CC(/C=C1\SC(=S)N(CC(=O)O)C1=O)=C\c1ccccc1 | > 200 µM | < 3.70 |  |  |  |  |  | 
25 | NNC(=O)c1ccncc1 [ISONIAZID] | 0.58 µM (≈ 0.0795 µg/mL) | 5.08 | 120 µM | 1.42 µM (≈ 0.195 µg/mL) | 2.85 µM (≈ 0.391 µg/mL) | 1.26 µM (≈ 0.173 µg/mL) | < 3.00 | < 3.00
26 | Oc1cc(Cl)ccc1Oc1ccc(Cl)cc1Cl [TRICLOSAN] | 8.65 µM (≈ 2.5 µg/mL) |  | 20.5 µM | 0.68 µM (≈ 0.197 µg/mL) | 1.25 µM (≈ 0.362 µg/mL) | 0.39 µM (≈ 0.113 µg/mL) | < 3.00 | 3.07
